Laboratory results published in ChEMBL document CHEMBL2086252, “Syntheses and evaluation of anticonvulsant activity of novel branched alkyl carbamates” (J Med Chem, 2012).
The source made the active and inactive calls. The calls are words filed in the database; no cut-off is given here.

Assays:
[1] = tested on: Mus musculus; assay: Anticonvulsant activity in albino CF1 mouse assessed as protection against subcutaneous metrazol-induced seizures at 30 mg/kg, ip after 0.5 hrs; type: functional, organism-based; parameters: dose 30 mg/kg
How it was run: (§1)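 Mice dosed ip at 30, 100 or 300 mg/kg, then tested 0.5 h and 4 h after administration in the MES or scMet test. Protection was recorded as animals protected over animals tested. Neurotoxicity was recorded as motor impairment or sedation, as animals affected over animals tested.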

[2] = tested on: Mus musculus; assay: Anticonvulsant activity in albino CF1 mouse assessed as protection against subcutaneous metrazol-induced seizures at 100 mg/kg, ip after 0.5 hrs; type: functional, organism-based; parameters: dose 100 mg/kg; how it was run: as §1
[3] = tested on: Mus musculus; assay: Anticonvulsant activity in albino CF1 mouse assessed as protection against subcutaneous metrazol-induced seizures at 300 mg/kg, ip after 0.5 hrs; type: functional, organism-based; parameters: dose 300 mg/kg; how it was run: as §1
[4] = tested on: Mus musculus; assay: Anticonvulsant activity in albino CF1 mouse assessed as protection against subcutaneous metrazol-induced seizures at 30 mg/kg, ip after 4 hrs; type: functional, organism-based; parameters: dose 30 mg/kg; how it was run: as §1
[5] = tested on: Mus musculus; assay: Anticonvulsant activity in albino CF1 mouse assessed as protection against subcutaneous metrazol-induced seizures at 100 mg/kg, ip after 4 hrs; type: functional, organism-based; parameters: dose 100 mg/kg; how it was run: as §1
[6] = tested on: Mus musculus; assay: Anticonvulsant activity in albino CF1 mouse assessed as protection against subcutaneous metrazol-induced seizures at 300 mg/kg, ip after 4 hrs; type: functional, organism-based; parameters: dose 300 mg/kg; how it was run: as §1
[7] = tested on: Mus musculus; assay: Anticonvulsant activity in albino CF1 mouse assessed as protection against maximal electroshock-induced seizures at 30 mg/kg, ip after 0.5 hrs; type: functional, organism-based; parameters: dose 30 mg/kg; how it was run: as §1
[8] = tested on: Mus musculus; assay: Anticonvulsant activity in albino CF1 mouse assessed as protection against maximal electroshock-induced seizures at 100 mg/kg, ip after 0.5 hrs; type: functional, organism-based; parameters: dose 100 mg/kg; how it was run: as §1
[9] = tested on: Mus musculus; assay: Anticonvulsant activity in albino CF1 mouse assessed as protection against maximal electroshock-induced seizures at 300 mg/kg, ip after 0.5 hrs; type: functional, organism-based; parameters: dose 300 mg/kg; how it was run: as §1
[10] = tested on: Mus musculus; assay: Anticonvulsant activity in albino CF1 mouse assessed as protection against maximal electroshock-induced seizures at 30 mg/kg, ip after 4 hrs; type: functional, organism-based; parameters: dose 30 mg/kg; how it was run: as §1
[11] = tested on: Mus musculus; assay: Anticonvulsant activity in albino CF1 mouse assessed as protection against maximal electroshock-induced seizures at 100 mg/kg, ip after 4 hrs; type: functional, organism-based; parameters: dose 100 mg/kg; how it was run: as §1
[12] = tested on: Mus musculus; assay: Anticonvulsant activity in albino CF1 mouse assessed as protection against maximal electroshock-induced seizures at 300 mg/kg, ip after 4 hrs; type: functional, organism-based; parameters: dose 300 mg/kg; how it was run: as §1
[13] = tested on: Mus musculus; assay: Neurotoxicity in albino CF1 mouse assessed as minimal motor impairment at 30 mg/kg, ip after 0.5 hrs by rotarod test; type: toxicity, organism-based; parameters: dose 30 mg/kg, route intraperitoneal; conditions: in vivo; how it was run: as §1
[14] = tested on: Mus musculus; assay: Neurotoxicity in albino CF1 mouse assessed as minimal motor impairment at 100 mg/kg, ip after 0.5 hrs by rotarod test; type: toxicity, organism-based; parameters: dose 100 mg/kg, route intraperitoneal; conditions: in vivo; how it was run: as §1
[15] = tested on: Mus musculus; assay: Neurotoxicity in albino CF1 mouse assessed as minimal motor impairment at 300 mg/kg, ip after 0.5 hrs by rotarod test; type: toxicity, organism-based; parameters: dose 300 mg/kg, route intraperitoneal; conditions: in vivo; how it was run: as §1
[16] = tested on: Mus musculus; assay: Neurotoxicity in albino CF1 mouse assessed as minimal motor impairment at 30 mg/kg, ip after 4 hrs by rotarod test; type: toxicity, organism-based; parameters: dose 30 mg/kg, route intraperitoneal; conditions: in vivo; how it was run: as §1
[17] = tested on: Mus musculus; assay: Neurotoxicity in albino CF1 mouse assessed as minimal motor impairment at 100 mg/kg, ip after 4 hrs by rotarod test; type: toxicity, organism-based; parameters: dose 100 mg/kg, route intraperitoneal; conditions: in vivo; how it was run: as §1
[18] = tested on: Mus musculus; assay: Neurotoxicity in albino CF1 mouse assessed as minimal motor impairment at 300 mg/kg, ip after 4 hrs by rotarod test; type: toxicity, organism-based; parameters: dose 300 mg/kg, route intraperitoneal; conditions: in vivo; how it was run: as §1
[19] = tested on: Rattus norvegicus; assay: Anticonvulsant activity in Sprague-Dawley albino rat assessed as protection against maximal electroshock-induced seizures at 30 mg/kg, po after 15 mins; type: functional, organism-based; parameters: dose 30 mg/kg
How it was run: (§2)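 Rats dosed orally. Anti-MES protection was scored as animals protected over animals tested at each time after dosing. Neurotoxicity was scored as motor impairment or sedation, as animals affected over animals tested.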

[20] = tested on: Rattus norvegicus; assay: Anticonvulsant activity in Sprague-Dawley albino rat assessed as protection against maximal electroshock-induced seizures at 30 mg/kg, po after 30 mins; type: functional, organism-based; parameters: dose 30 mg/kg; how it was run: as §2
[21] = tested on: Rattus norvegicus; assay: Anticonvulsant activity in Sprague-Dawley albino rat assessed as protection against maximal electroshock-induced seizures at 30 mg/kg, po after 4 hrs; type: functional, organism-based; parameters: dose 30 mg/kg; how it was run: as §2
[22] = tested on: Rattus norvegicus; assay: Neurotoxicity in Sprague-Dawley albino rat assessed as minimal motor impairment at 30 mg/kg, po by rotarod test; type: toxicity, organism-based; parameters: dose 30 mg/kg, route oral; conditions: in vivo; how it was run: as §2
[23] = tested on: Rattus norvegicus; assay: Neurotoxicity in pilocarpine-induced status epilepticus Sprague-Dawley albino rat model assessed as minimal motor impairment at 100 mg/kg, ip after 0.25 hr by rotarod test; type: toxicity, organism-based; parameters: dose 100 mg/kg, route intraperitoneal; conditions: in vivo
[24] = tested on: Rattus norvegicus; assay: Neurotoxicity in pilocarpine-induced status epilepticus Sprague-Dawley albino rat model assessed as minimal motor impairment at 300 mg/kg, ip after 0.25 hr by rotarod test; type: toxicity, organism-based; parameters: dose 300 mg/kg, route intraperitoneal; conditions: in vivo
How it was run: (§3)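 Rat pilocarpine status epilepticus model: test carbamate given at 0 or 30 min after the first observed Racine stage 3 motor seizure, which marks SE onset. Neurotoxicity was scored within the same model.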

[25] = tested on: Rattus norvegicus; assay: Neurotoxicity in pilocarpine-induced status epilepticus Sprague-Dawley albino rat model assessed as minimal motor impairment at 30 mg/kg, ip after 0.25 hr by rotarod test; type: toxicity, organism-based; parameters: dose 30 mg/kg, route intraperitoneal; conditions: in vivo; how it was run: as §3
[26] = tested on: Rattus norvegicus; assay: Neurotoxicity in pilocarpine-induced status epilepticus Sprague-Dawley albino rat model assessed as minimal motor impairment at 100 mg/kg, ip after 0.5 hrs by rotarod test; type: toxicity, organism-based; parameters: dose 100 mg/kg, route intraperitoneal; conditions: in vivo
[27] = tested on: Rattus norvegicus; assay: Neurotoxicity in pilocarpine-induced status epilepticus Sprague-Dawley albino rat model assessed as minimal motor impairment at 300 mg/kg, ip after 0.5 hrs by rotarod test; type: toxicity, organism-based; parameters: dose 300 mg/kg, route intraperitoneal; conditions: in vivo; how it was run: as §3
[28] = tested on: Rattus norvegicus; assay: Neurotoxicity in pilocarpine-induced status epilepticus Sprague-Dawley albino rat model assessed as minimal motor impairment at 30 mg/kg, ip after 0.5 hrs by rotarod test; type: toxicity, organism-based; parameters: dose 30 mg/kg, route intraperitoneal; conditions: in vivo; how it was run: as §3
[29] = tested on: Rattus norvegicus; assay: Neurotoxicity in pilocarpine-induced status epilepticus Sprague-Dawley albino rat model assessed as minimal motor impairment at 300 mg/kg, ip after 1 hr by rotarod test; type: toxicity, organism-based; parameters: dose 300 mg/kg, route intraperitoneal; conditions: in vivo; how it was run: as §3
[30] = tested on: Rattus norvegicus; assay: Neurotoxicity in pilocarpine-induced status epilepticus Sprague-Dawley albino rat model assessed as minimal motor impairment at 30 mg/kg, ip after 1 hr by rotarod test; type: toxicity, organism-based; parameters: dose 30 mg/kg, route intraperitoneal; conditions: in vivo; how it was run: as §3
[31] = tested on: Rattus norvegicus; assay: Neurotoxicity in pilocarpine-induced status epilepticus Sprague-Dawley albino rat model assessed as minimal motor impairment at 100 mg/kg, ip after 2 hrs by rotarod test; type: toxicity, organism-based; parameters: dose 100 mg/kg, route intraperitoneal; conditions: in vivo
[32] = tested on: Rattus norvegicus; assay: Neurotoxicity in pilocarpine-induced status epilepticus Sprague-Dawley albino rat model assessed as minimal motor impairment at 30 mg/kg, ip after 2 hrs by rotarod test; type: toxicity, organism-based; parameters: dose 30 mg/kg, route intraperitoneal; conditions: in vivo; how it was run: as §3
[33] = tested on: Rattus norvegicus; assay: Neurotoxicity in pilocarpine-induced status epilepticus Sprague-Dawley albino rat model assessed as minimal motor impairment at 100 mg/kg, ip after 4 hrs by rotarod test; type: toxicity, organism-based; parameters: dose 100 mg/kg, route intraperitoneal; conditions: in vivo
[34] = tested on: Rattus norvegicus; assay: Neurotoxicity in pilocarpine-induced status epilepticus Sprague-Dawley albino rat model assessed as minimal motor impairment at 300 mg/kg, ip after 4 hrs by rotarod test; type: toxicity, organism-based; parameters: dose 300 mg/kg, route intraperitoneal; conditions: in vivo; how it was run: as §3
[35] = tested on: Rattus norvegicus; assay: Neurotoxicity in pilocarpine-induced status epilepticus Sprague-Dawley albino rat model assessed as minimal motor impairment at 30 mg/kg, ip after 4 hrs by rotarod test; type: toxicity, organism-based; parameters: dose 30 mg/kg, route intraperitoneal; conditions: in vivo; how it was run: as §3

**Q.** For `CCC(COC(N)=O)CC(C)C` (racemic), which Activity [1] is on record?
**A.** inactive

**Q.** And the Activity [2]?
**A.** inactive

**Q.** What about the Activity [3] of the same molecule?
**A.** Active

**Q.** And the Activity [4]?
**A.** inactive

**Q.** What about the Activity [5] of the same molecule?
**A.** inactive

**Q.** And the Activity [6]?
**A.** inactive

**Q.** What about the Activity [7] of the same molecule?
**A.** inactive

**Q.** And the Activity [8]?
**A.** inactive

**Q.** And the Activity [9]?
**A.** Active

**Q.** What about the Activity [10] of the same molecule?
**A.** inactive

**Q.** What about the Activity [11] of the same molecule?
**A.** inactive

**Q.** What about the Activity [12] of the same molecule?
**A.** inactive

**Q.** What about the Activity [13] of the same molecule?
**A.** Non-toxic

**Q.** What about the Activity [14] of the same molecule?
**A.** Non-toxic

**Q.** And the Activity [15]?
**A.** Toxic

**Q.** And the Activity [16]?
**A.** Non-toxic

**Q.** And the Activity [17]?
**A.** Non-toxic

**Q.** And the Activity [18]?
**A.** Non-toxic

**Q.** And the Activity [19]?
**A.** inactive

**Q.** What about the Activity [20] of the same molecule?
**A.** inactive

**Q.** And the Activity [21]?
**A.** inactive

**Q.** And the Activity [22]?
**A.** Non-toxic

**Q.** And the Activity [23]?
**A.** Toxic

**Q.** What about the Activity [24] of the same molecule?
**A.** Toxic

**Q.** And the Activity [25]?
**A.** Non-toxic

**Q.** What about the Activity [26] of the same molecule?
**A.** Toxic

**Q.** What about the Activity [27] of the same molecule?
**A.** Toxic

**Q.** What about the Activity [28] of the same molecule?
**A.** Non-toxic

**Q.** What about the Activity [29] of the same molecule?
**A.** Toxic

**Q.** And the Activity [30]?
**A.** Non-toxic

**Q.** What about the Activity [31] of the same molecule?
**A.** Non-toxic

**Q.** And the Activity [32]?
**A.** Non-toxic

**Q.** And the Activity [33]?
**A.** Non-toxic

**Q.** What about the Activity [34] of the same molecule?
**A.** Non-toxic

**Q.** And the Activity [35]?
**A.** Non-toxic
